A selection: hits, their analogues and other compounds. The true share with any hit is near 2%.
LYP act: activators of human LYP (PTPN22) phosphatase | Q9Y2R2 | recombinant LYP, DiFMUP fluorescence; 0 = plate median, 100 = signal doubled | activation, % at 2 µM | 96,000 compounds, 0.11% hits | AID 697;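 active = activation at 2 µM above a set limit, the mean plus 5 SD, cut at about 37% in these data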
EphB4 antag: antagonists of human EphB4-ephrin-B2 interaction. P54760. EphB4 LBD / TNYL-RAW-Alexa532 peptide, fluorescence polarization. inhibition, % at 7 µM. 97,000 compounds, 0.15% hits;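 active = inhibition above the screen-wide mean inhibition plus 3 SD, cut at about 15% in these data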
Target sequence (P54760 whole entry, looked up, the tested form may be a part): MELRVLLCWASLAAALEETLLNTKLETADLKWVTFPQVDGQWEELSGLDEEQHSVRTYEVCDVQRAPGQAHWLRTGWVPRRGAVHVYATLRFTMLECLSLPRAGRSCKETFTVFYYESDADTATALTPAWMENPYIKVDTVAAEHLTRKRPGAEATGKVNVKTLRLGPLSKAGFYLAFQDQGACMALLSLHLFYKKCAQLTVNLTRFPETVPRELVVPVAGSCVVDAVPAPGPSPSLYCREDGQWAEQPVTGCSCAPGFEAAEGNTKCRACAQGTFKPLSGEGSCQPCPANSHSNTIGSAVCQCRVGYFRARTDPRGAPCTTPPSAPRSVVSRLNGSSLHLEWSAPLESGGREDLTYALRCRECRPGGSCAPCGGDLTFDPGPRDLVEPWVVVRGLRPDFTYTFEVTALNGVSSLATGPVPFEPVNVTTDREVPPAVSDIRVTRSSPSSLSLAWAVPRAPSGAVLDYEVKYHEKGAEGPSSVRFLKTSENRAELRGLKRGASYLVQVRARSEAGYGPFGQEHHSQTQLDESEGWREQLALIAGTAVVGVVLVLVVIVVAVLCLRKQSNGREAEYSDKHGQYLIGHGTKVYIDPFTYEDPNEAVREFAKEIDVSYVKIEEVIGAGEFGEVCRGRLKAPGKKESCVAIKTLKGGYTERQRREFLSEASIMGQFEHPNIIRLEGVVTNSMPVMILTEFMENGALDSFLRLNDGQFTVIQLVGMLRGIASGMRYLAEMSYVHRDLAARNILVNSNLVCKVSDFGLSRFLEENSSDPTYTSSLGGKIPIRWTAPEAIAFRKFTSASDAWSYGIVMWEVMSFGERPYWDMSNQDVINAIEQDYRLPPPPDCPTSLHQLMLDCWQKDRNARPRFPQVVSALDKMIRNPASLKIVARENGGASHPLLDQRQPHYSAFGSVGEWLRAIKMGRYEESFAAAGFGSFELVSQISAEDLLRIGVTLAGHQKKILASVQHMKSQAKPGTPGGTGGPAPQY
PLK1 PBD inh: Plk1 (human) PBD binding inhibition; P53350; Plk1 PBD phosphopeptide binding, fluorescence polarization; inhibition, %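 (tested at about 20 µM)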; 97,000 compounds, 0.13% hits; in the data active = inhibition above about 34%, passing the limit was not always enough
PLK1 inh: inhibitors of human PLK1 kinase | P53350 | recombinant PLK1 kinase, TR-FRET peptide phosphorylation | inhibition, % at 10 µM | 97,000 compounds, 0.53% hits | AID 619;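 active = inhibition of 50% or more in the single-concentration screen; inactive = inhibition below 50%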
LYP inh 2: inhibitors of human LYP (PTPN22) phosphatase. inhibition, % at 2 µM. recombinant LYP catalytic domain, DiFMUP fluorescence. 96,000 compounds, 0.21% hits. Q9Y2R2. AID 640;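 active = inhibition at 2 µM at or above a set limit, the screen mean plus 3 SD, cut at about 24% in these data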
Rev-RRE block: inhibitors of HIV-1 Rev-RRE RNA interaction. Rev peptide-RRE RNA binding, FRET. inhibition, % at 8 µM. 97,000 compounds, 0.79% hits. AID 704;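 active = inhibition above the screen-wide mean plus 3 SD, cut at about 35% in these data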
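Test system – labelled RRE RNA duplex and labelled Rev peptide · Reagent – labelled Rev peptide · Doses – one concentration, 8 µM nominal · Incubation – 5 + 15 min at 25 °C · Signal – FRET fluorescence readout · Read-out basis – % inhibition of FRET ratio versus controls · Control set – DMSO wells as 0% and neomycin B wells as 100% inhibition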
Numbers stand for hits; - = inactive; . = not tested or not shown; [ ] = remark or other dose.

SMILES	LYP act	EphB4 antag	PLK1 PBD inh	PLK1 inh	LYP inh 2	Rev-RRE block
Fc1ccc(NCc2cccnc2)cc1F	-	-	-	-	-	41
O=C(CSc1nnnn1Cc1ccccc1)Nc1ccc2c(c1)OCO2	-	18	-	-	-	-
c1ccc(Cn2nnc3c(N4CCN(Cc5ccc6c(c5)OCO6)CC4)ncnc32)cc1	-	-	-	-	-	-
CCCCn1c(=NC(=O)c2cccnc2)c(C#N)cc2c(=O)n3cccc(C)c3nc21	-	-	-	-	-	48.9
CN1C2C=C3C(C#N)=C(N)C(C#N)(C#N)[C@H](c4c(F)cccc4F)[C@H]3C1CC2 (stereo not given in full)	-	-	-	-	-	-
N#CC12C(N)=NC3(OCCO3)C1(C#N)C1=C(CCC1)NC2c1ccccc1 (stereo not given)	-	-	-	-	-	-
COc1ccc(Cl)cc1CN1CCN(c2nc(C)cc(C)c2C#N)CC1	-	-	-	61.9	-	39.7
COC(=O)CN1C(=O)S/C(=C/c2cc(C)n(C)c2C)C1=O	-	-	-	-	-	-
Cc1nc(NC2CCCC2)sc1C(=O)N(C)C	-	-	-	-	-	-
CCOC(=O)c1cnc(Nc2nc3ccccc3o2)nc1CN1CCN(C)CC1	-	16.1	-	-	-	-
COc1cc(NC(=O)c2ccc(Br)o2)c(C(=O)O)cc1OC	-	-	-	-	-	-
O=C(O)CSc1nnc(-c2cccs2)n1-c1ccc(Cl)cc1	-	-	-	-	-	-
COC(=O)c1ccc(/C=C(\C#N)c2nc3ccccc3s2)cc1	-	-	-	-	-	-
N#Cc1nc(COc2ccccc2F)oc1NCCc1ccccc1	-	-	-	-	-	-
O=C(Nc1ccc2c(c1)OCO2)C1CC(c2ccc(F)cc2)=NO1 (stereo not given)	-	20	-	-	-	-
Cc1cc(/C=N/NC(=O)C(=O)N2CCCC2)c(C)n1-c1cccc(Br)c1	-	-	-	-	-	-
COc1ccc(-c2cc(=O)oc3c(C)c(O)c(CN(C)C)cc23)cc1	-	-	-	-	-	38.9
Cc1cccc(CSc2nc(N)c(C#N)c(-c3cccs3)c2C#N)c1	-	17	-	-	-	-
COc1ccc(N2CCN(C(=O)COc3ccccc3)CC2)cc1	-	-	-	-	-	-
O=C(O)CCCN1C(=O)/C(=C/c2ccc(-c3nc4ccccc4s3)o2)SC1=S	-	-	-	-	41.2	71.3
Cc1cc(C(F)(F)F)c(C#N)c(Sc2ccccc2)n1	-	-	-	-	-	-
CCNc1nc(N)c(C(=O)c2ccc(Cl)s2)s1	-	-	-	68	-	-
C/C(O)=c1/ccc2cccc3nc(C)nc1c23	-	-	-	-	-	91[fluorescence artefact?]
Cc1cc(N2CCN(c3nc(N4CCOCC4)nc4ccccc34)CC2)c2ccccc2n1	39.0	-	-	-	-	-
CC(C)c1ccc(/C=C2\CC/C(=C\C=N\N(C)C)C2=O)cc1	-	-	-	-	-	46
SMILES	LYP act	EphB4 antag	PLK1 PBD inh	PLK1 inh	LYP inh 2	Rev-RRE block
COc1cccc(C(C#N)N2CCOCC2)c1 (stereo not given)	-	22.4	-	-	-	-
CCCCn1c(/N=C/c2ccc(N(C)C)cc2)nc2ccccc21	-	-	-	-	-	37
N#CCSc1nnc(COc2cccc3ccccc23)n1-c1ccccc1	-	-	-	-	-	-
Cc1oc(-c2cccc(Cl)c2)nc1CN1CCCC(C(=O)NC(C)c2ccc3c(c2)OCCO3)C1 (stereo not given)	.	-	-	56.0	.	-
O=C1c2ccccc2CCC1C(O)c1ccccn1 (stereo not given)	-	-	-	-	-	-
COc1ccc(C(=O)Nc2ccc(S(=O)(=O)Nc3cc(C)nc(C)n3)cc2)c(OC)c1	-	-	-	-	-	-
O=C(CSc1nnc(-c2cccs2)n1-c1cccc(Cl)c1)c1cccc2c1OCCO2	-	-	-	-	25	-
CCOc1ccc(N2CSC3=C(C#N)C(c4ccco4)CC(=O)N3C2)cc1 (stereo not given)	-	-	-	-	-	-
CCOc1ccc(C2C=C(c3ccc(F)cc3)Nc3ncnn32)cc1 (stereo not given)	-	-	-	-	-	57.1
C=CCn1c(/N=C/c2ccc(N(C)C)cc2)nc2ccccc21	-	-	-	-	-	50
CC1(C)N=C(c2cccc(F)c2)C(=O)N1	-	-	-	-	-	-
Cc1nn(Cc2ccccc2Cl)c(C)c1NC(=O)CCCn1nc(C)c([N+](=O)[O-])c1C	-	-	-	-	-	-
CC(c1ccccc1)N1CNc2c(c(=O)n(C)c(=O)n2C)C1 (stereo not given)	-	-	-	-	-	-
CN(C)C=Nc1ncc2c3ccccc3n(CCN(C)C)c2c1C#N	-	-	-	-	-	-
COCc1nnc(NC(=O)CC(C)C)s1	-	-	-	-	-	-
NC(=O)c1cccn1Cc1cccc(Cl)c1	-	-	-	-	-	-
CC(C)(C)C1CC=C2C(C#N)=C(N)C(C#N)(C#N)C(c3cccs3)C2C1 (stereo not given)	-	-	-	-	-	49
CC(C)Cc1nnc(NS(C)(=O)=O)s1	-	-	-	-	-	-
CC(C)(C)c1csc(NC(=O)c2ccc(Cl)s2)n1	-	-	-	-	-	-
COC(=O)c1ccc(NC(=O)CN2CCN(c3cccc(Cl)c3)CC2)cc1	-	17	-	-	-	-
CCOC(=O)c1oc2ccccc2c1NC(=O)CN1CCN(C)CC1	-	-	-	-	-	-
CCN(CC)c1ccc2cc(-c3nnc(-c4ccncc4)o3)c(=O)oc2c1	-	-	-	-	-	143[fluorescence artefact?]
COc1ccc(C(O)c2nccn2Cc2ccccc2)cc1 (stereo not given)	-	-	-	-	-	-
N#C/C(=C\N1CCN(Cc2ccc3c(c2)OCO3)CC1)c1nc2ccccc2s1	-	-	-	-	-	65
CCOC(=O)N1CCN(/C=C(\C#N)c2nc3ccccc3s2)CC1	-	-	-	-	-	53
SMILES	LYP act	EphB4 antag	PLK1 PBD inh	PLK1 inh	LYP inh 2	Rev-RRE block
Cc1c(C(=O)OC2CCCCC2)sc2nc[nH]c(=O)c12	-	-	-	68	-	-
COc1ccc2ccccc2c1C(O)c1nccn1C (stereo not given)	-	-	-	-	-	135[fluorescence artefact?]
CCN1CCN(CC(=O)NC2CCCC2)C(=O)C1=O	.	-	-	67.6	.	-
CC(C)c1nnc(NC(=O)c2cccs2)s1	.	-	-	66.7	.	-
CCOC(=O)c1ccc(NC(=O)CSc2nnc(C3CC3)n2CC)cc1	-	-	-	-	-	-
CCC(=O)NCc1nc2ccccc2n1Cc1ccccc1F	-	-	-	-	-	-

Assay outcomes (PubChem BioAssay)
